Experimental findings from ChEMBL document CHEMBL3525967, “In vitro glucuronidation of the antibacterial triclocarban and its oxidative metabolites” (Drug Metab Dispos, 2012) are described below.

Molecules are shown by their SMILES.

Data set [1] is described as follows: Drug metabolism in microsomes (unknown origin) assessed as retention time at 10 uM by LC-UV-MS method. Format: ADME, Microsome. The gist of the method:
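Retention times were measured on a C18 column (2 × 100 mm, 2.2 µm) at 300 µL/min. Solvent A was 25 mM ammonium acetate with 0.1% acetic acid; solvent B was ACN. Gradient: 30% B isocratic for 2 min, convex 30–85% B to 7.5 min, then […]. Detection was UV at 265 nm and ESI-MS in SRM mode.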

Data set [2] in a line: Drug metabolism in human kidney microsomes assessed as N-glucuronide-triclocarban formation incubated for 5 mins prior to UDPGA addition measured after 5 to 30 mins by LC-UV analysis. Format: ADME. The gist of the method:
(§1)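 Pooled human kidney or liver microsomes (liver: 25 mixed-gender donors), 5 µg protein, in 200 µL 100 mM potassium phosphate pH 7.4. Alamethicin pre-treated on ice 15 min. Final 10 µM TCC (2% DMSO), with 10 mM MgCl2 and 10 mM saccharolactone, preincubated 5 min at 37 °C. Started with UDPGA (20 mM stock). Sampled at 5, 10, 15 and 30 min into ACN containing 1 µM DCC internal standard.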

The nature of data set [3]: Drug excretion in Sprague-Dawley rat urine assessed as 2'-O-glucuronide-triclocarban formation at 1 mg/kg, po by LC-MS analysis. Format: ADME, organism-based. More on the design: dose 1 mg/kg, route oral. The settings on record: in vivo.
For data set [4], the target named is T1, UDP-glucuronosyltransferase 1A9 (Homo sapiens, UniProt O60656).
T1 sequence (O60656 whole entry): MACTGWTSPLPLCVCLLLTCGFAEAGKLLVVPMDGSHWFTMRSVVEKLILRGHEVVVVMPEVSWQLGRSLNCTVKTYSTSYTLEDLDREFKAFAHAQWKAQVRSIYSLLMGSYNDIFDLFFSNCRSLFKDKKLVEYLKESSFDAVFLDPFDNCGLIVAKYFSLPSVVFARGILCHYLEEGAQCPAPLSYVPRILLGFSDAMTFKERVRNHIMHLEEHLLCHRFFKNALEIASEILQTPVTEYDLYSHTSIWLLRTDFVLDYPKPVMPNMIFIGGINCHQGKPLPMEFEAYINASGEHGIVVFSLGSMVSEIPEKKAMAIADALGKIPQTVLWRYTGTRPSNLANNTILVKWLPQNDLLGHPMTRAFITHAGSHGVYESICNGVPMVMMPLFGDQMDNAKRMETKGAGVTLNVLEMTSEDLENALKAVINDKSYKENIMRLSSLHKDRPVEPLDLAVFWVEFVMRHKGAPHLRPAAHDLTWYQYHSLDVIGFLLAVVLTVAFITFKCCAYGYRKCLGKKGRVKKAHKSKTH
Put plainly: Drug metabolism assessed as human UGT1A9-mediated N'-glucuronide-triclocarban formation expressed in baculovirus infected insect sf9 cells incubated for 5 mins prior to UDPGA addition measured after 30 mins by LC-ESI-MS analysis. It is filed as ADME. Particulars: sf9, 0.5 h. A digest of the protocol: (§2)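 TCC was incubated at 10 µM (2% DMSO) in 100 mM phosphate pH 7.4 with alamethicin-treated microsomes or Supersomes, 10 mM MgCl2 and 10 mM saccharolactone. After 5 min pre-incubation at 37 °C, UDPGA was added to start the reaction. Protein was raised up to 2 mg/mL. Samples were quenched in ACN with 1 µM DCC internal standard, centrifuged, and N-glucuronides detected by LC-ESI-MS/MS in SRM mode.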

Data set [5] can be described thus: Drug metabolism in B6C3F1 mouse liver microsomes assessed as N'-glucuronide-triclocarban formation incubated for 5 mins prior to UDPGA addition measured after 5 to 30 mins by LC-UV analysis. It is filed as ADME. The gist of the method: (§3)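 Microsomes or UGT Supersomes (5 µg protein) were held 15 min on ice with alamethicin in 100 mM potassium phosphate pH 7.4. TCC was added at 10 µM (2% DMSO) with 10 mM MgCl2 and 10 mM saccharolactone, pre-warmed 5 min at 37 °C, then started with UDPGA. Samples at 5, 10, 15 and 30 min were quenched in ACN. Product was read by LC-UV at 265 nm; rate came from regression over time, three incubations.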

Data set [6] deals with T2, UDP-glucuronosyltransferase 1A7 (Homo sapiens, UniProt Q9HAW7).
T2 sequence (Q9HAW7 whole entry): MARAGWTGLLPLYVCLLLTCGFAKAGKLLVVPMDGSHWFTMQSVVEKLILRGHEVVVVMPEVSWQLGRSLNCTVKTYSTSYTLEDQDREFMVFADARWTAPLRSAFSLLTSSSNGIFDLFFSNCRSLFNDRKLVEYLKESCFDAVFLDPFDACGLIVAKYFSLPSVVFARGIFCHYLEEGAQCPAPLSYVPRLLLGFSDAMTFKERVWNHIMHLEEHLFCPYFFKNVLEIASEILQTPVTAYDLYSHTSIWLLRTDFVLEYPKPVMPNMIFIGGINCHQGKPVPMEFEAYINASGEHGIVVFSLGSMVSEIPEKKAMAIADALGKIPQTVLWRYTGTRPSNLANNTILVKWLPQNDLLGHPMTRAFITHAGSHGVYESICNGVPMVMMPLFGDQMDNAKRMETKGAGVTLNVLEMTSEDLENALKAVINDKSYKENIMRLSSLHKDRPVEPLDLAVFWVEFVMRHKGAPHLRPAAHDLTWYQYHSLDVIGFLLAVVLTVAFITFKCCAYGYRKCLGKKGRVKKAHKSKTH
Put plainly: Drug metabolism assessed as human UGT1A7-mediated N'-glucuronide-triclocarban formation expressed in baculovirus infected insect sf9 cells incubated for 5 mins prior to UDPGA addition measured after 5 to 30 mins by LC-UV analysis. It is filed as ADME. A digest of the protocol:
as §3

The target of data set [7] is T3, UDP-glucuronosyltransferase 2B15 (Homo sapiens, UniProt P54855).
T3 sequence (P54855 whole entry): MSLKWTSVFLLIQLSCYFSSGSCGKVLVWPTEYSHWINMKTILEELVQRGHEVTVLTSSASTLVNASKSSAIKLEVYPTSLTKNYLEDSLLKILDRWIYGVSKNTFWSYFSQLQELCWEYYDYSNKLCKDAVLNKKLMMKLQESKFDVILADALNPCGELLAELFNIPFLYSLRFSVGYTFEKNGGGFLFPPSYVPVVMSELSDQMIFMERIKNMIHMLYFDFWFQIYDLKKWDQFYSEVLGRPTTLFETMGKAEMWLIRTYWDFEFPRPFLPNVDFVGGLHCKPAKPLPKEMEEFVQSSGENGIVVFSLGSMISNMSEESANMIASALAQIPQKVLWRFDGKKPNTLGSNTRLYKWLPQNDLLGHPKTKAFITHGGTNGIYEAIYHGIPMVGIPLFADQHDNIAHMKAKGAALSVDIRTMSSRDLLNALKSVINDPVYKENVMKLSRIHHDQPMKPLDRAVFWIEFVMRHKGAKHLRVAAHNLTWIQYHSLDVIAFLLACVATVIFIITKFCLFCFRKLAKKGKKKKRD
Put plainly: Drug metabolism assessed as human UGT2B15-mediated N'-glucuronide-triclocarban formation expressed in baculovirus infected insect sf9 cells incubated for 5 mins prior to UDPGA addition measured after 5 to 30 mins by LC-UV analysis. Format: ADME. A digest of the protocol:
as §3

Data set [8] is described as follows: Drug metabolism in cynomolgus monkey liver microsomes assessed as N-glucuronide-triclocarban formation incubated for 5 mins prior to UDPGA addition measured after 30 mins by LC-UV-ESI-MS/MS analysis. The settings on record: 0.5 h. It is filed as ADME, Macaca fascicularis. A digest of the protocol:
as §2
(Liver microsomes are a subcellular fraction often used to study metabolism.)

The test system of another data set is Liver microsome. Put plainly: Drug metabolism in human liver microsomes assessed as N-glucuronide-triclocarban formation incubated for 5 mins prior to UDPGA addition measured after 30 mins by LC-UV-ESI-MS/MS analysis. Format: ADME. Particulars: 0.5 h. A digest of the protocol:
as §1

Take `O=C(Nc1ccc(Cl)cc1)Nc1ccc(Cl)c(Cl)c1` [TRICLOCARBAN]: the Retention_time in [1] stood at 5.1 min. Also, the Drug metabolism result is given as “metabolite_not_detected” in data set [2]; “metabolite_detected” in data set [4]; “metabolite_not_detected” in data set [5]; “metabolite_not_detected” in data set [6]; “metabolite_not_detected” in data set [7]; “metabolite_detected” in data set [8]. Besides, the Drug metabolism entry in the data set with Liver microsome is recorded as “metabolite_detected”. Also, the Drug excretion entry in data set [3] is on record as “metabolite_detected”.
